Assay results from ChEMBL document CHEMBL4689842, “EUbOPEN Chemogenomics Library wave 1” (2021).

Tests used:
U2OS = assay: Multiplex assay against U2OS; assay type: toxicity, cell-based; conditions: human
Outline: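 At seeding, live cells were stained with Hoechst33342, BioTracker Green Microtubule Cytoskeleton Dye, MitoTracker Red and Annexin V Alexa Fluor 680. After compound addition they were imaged on a CQ1 microscope at 37°C and 5% CO2, and CellPathfinder machine-learning gating sorted them into Hoechst high-intensity objects or normal cells, with normal cells further split into healthy, pyknosed or fragmented nuclei and pyknosed cells into mitotic or apoptotic. Tubulin, mitochondrial-mass and membrane-permeability phenotypes are given as per cents of cells with healthy nuclei.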

Fibroblast = assay: Incucyte cell viability with human fibroblast; assay type: toxicity, cell-based; conditions: 10 µM, compound concentration 10 uM; note: filed as whole numbers so only -1 and 0 and 1 occur
[1] = 12 h, 1 µM, compound concentration 1 uM, replicate 1
[2] = 12 h, 1 µM, compound concentration 1 uM, replicate 2
[3] = 12 h, 10 µM, compound concentration 10 uM, replicate 1
[4] = 12 h, 10 µM, compound concentration 10 uM, replicate 2
[5] = 24 h, 1 µM, compound concentration 1 uM, replicate 1
[6] = 24 h, 1 µM, compound concentration 1 uM, replicate 2
[7] = 24 h, 10 µM, compound concentration 10 uM, replicate 1
[8] = 24 h, 10 µM, compound concentration 10 uM, replicate 2
[9] = 48 h, 1 µM, compound concentration 1 uM, replicate 1
[10] = 48 h, 1 µM, compound concentration 1 uM, replicate 2
[11] = 48 h, 10 µM, compound concentration 10 uM, replicate 1
[12] = 48 h, 10 µM, compound concentration 10 uM, replicate 2

## C=CC(=O)Nc1cc(-n2c(=O)ccc3cnc4ccc(-c5ccc(NS(C)(=O)=O)cc5)cc4c32)ccc1C
U2OS; [1]
  Population Apoptotic (%): 35%
  Population Fragmented Nuclei (%): 6%
  Population Healthy Nuclei (%): 80%
  Population Hoechst High Intensity Objects (%): 3%
  Population Membrane Permeable-Phenotype (%): 7%
  Population Mitochondria Different-Phenotype (%): 4%
  Population Mitotic Cells (%): 65%
  Population Normal (%): 96%
  Population Pyknosed Nuclei (%): 12%
  Population Tubulin-Different-Phenotype (%): 6%
  Total Cell Count: 164
U2OS; [2]
  Population Apoptotic (%): 33%
  Population Fragmented Nuclei (%): 10%
  Population Healthy Nuclei (%): 77%
  Population Hoechst High Intensity Objects (%): 7%
  Population Membrane Permeable-Phenotype (%): 0%
  Population Mitochondria Different-Phenotype (%): 10%
  Population Mitotic Cells (%): 66%
  Population Normal (%): 92%
  Population Tubulin-Different-Phenotype (%): 10%
  Total Cell Count: 53
U2OS; [3]
  Population Apoptotic (%): 30%
  Population Fragmented Nuclei (%): 19%
  Population Healthy Nuclei (%): 66%
  Population Hoechst High Intensity Objects (%): 7%
  Population Membrane Permeable-Phenotype (%): 10%
  Population Mitochondria Different-Phenotype (%): 26%
  Population Mitotic Cells (%): 69%
  Population Normal (%): 92%
  Population Pyknosed Nuclei (%): 14%
  Population Tubulin-Different-Phenotype (%): 29%
  Total Cell Count: 173
U2OS; [4]
  Population Apoptotic (%): 76%
  Population Fragmented Nuclei (%): 8%
  Population Healthy Nuclei (%): 54%
  Population Hoechst High Intensity Objects (%): 9%
  Population Membrane Permeable-Phenotype (%): 12%
  Population Mitochondria Different-Phenotype (%): 56%
  Population Mitotic Cells (%): 23%
  Population Normal (%): 90%
  Population Pyknosed Nuclei (%): 36%
  Population Tubulin-Different-Phenotype (%): 52%
  Total Cell Count: 51
U2OS; [5]
  Population Apoptotic (%): 28%
  Population Fragmented Nuclei (%): 6%
  Population Healthy Nuclei (%): 86%
  Population Hoechst High Intensity Objects (%): 4%
  Population Membrane Permeable-Phenotype (%): 4%
  Population Mitochondria Different-Phenotype (%): 8%
  Population Mitotic Cells (%): 71%
  Population Normal (%): 95%
  Population Pyknosed Nuclei (%): 6%
  Population Tubulin-Different-Phenotype (%): 12%
  Total Cell Count: 216
U2OS; [6]
  Population Apoptotic (%): 55%
  Population Fragmented Nuclei (%): 11%
  Population Healthy Nuclei (%): 76%
  Population Hoechst High Intensity Objects (%): 2%
  Population Membrane Permeable-Phenotype (%): 3%
  Population Mitochondria Different-Phenotype (%): 15%
  Population Mitotic Cells (%): 44%
  Population Normal (%): 97%
  Population Pyknosed Nuclei (%): 11%
  Population Tubulin-Different-Phenotype (%): 22%
  Total Cell Count: 79
U2OS; [7]
  Population Apoptotic (%): 53%
  Population Fragmented Nuclei (%): 17%
  Population Healthy Nuclei (%): 69%
  Population Hoechst High Intensity Objects (%): 3%
  Population Membrane Permeable-Phenotype (%): 8%
  Population Mitochondria Different-Phenotype (%): 17%
  Population Mitotic Cells (%): 46%
  Population Normal (%): 96%
  Population Pyknosed Nuclei (%): 13%
  Population Tubulin-Different-Phenotype (%): 15%
  Total Cell Count: 202
U2OS; [8]
  Population Apoptotic (%): 84%
  Population Fragmented Nuclei (%): 21%
  Population Healthy Nuclei (%): 32%
  Population Hoechst High Intensity Objects (%): 5%
  Population Membrane Permeable-Phenotype (%): 22%
  Population Mitochondria Different-Phenotype (%): 50%
  Population Mitotic Cells (%): 15%
  Population Normal (%): 94%
  Population Pyknosed Nuclei (%): 46%
  Population Tubulin-Different-Phenotype (%): 33%
  Total Cell Count: 59
U2OS; [9]
  Population Apoptotic (%): 25%
  Population Fragmented Nuclei (%): 5%
  Population Healthy Nuclei (%): 87%
  Population Hoechst High Intensity Objects (%): 2%
  Population Membrane Permeable-Phenotype (%): 1%
  Population Mitochondria Different-Phenotype (%): 14%
  Population Mitotic Cells (%): 74%
  Population Normal (%): 97%
  Population Pyknosed Nuclei (%): 7%
  Population Tubulin-Different-Phenotype (%): 14%
  Total Cell Count: 360
U2OS; [10]
  Population Apoptotic (%): 9%
  Population Fragmented Nuclei (%): 9%
  Population Healthy Nuclei (%): 81%
  Population Hoechst High Intensity Objects (%): 3%
  Population Membrane Permeable-Phenotype (%): 0%
  Population Mitochondria Different-Phenotype (%): 12%
  Population Mitotic Cells (%): 90%
  Population Normal (%): 96%
  Population Pyknosed Nuclei (%): 9%
  Population Tubulin-Different-Phenotype (%): 20%
  Total Cell Count: 115
U2OS; [11]
  Population Apoptotic (%): 77%
  Population Fragmented Nuclei (%): 15%
  Population Healthy Nuclei (%): 72%
  Population Hoechst High Intensity Objects (%): 4%
  Population Membrane Permeable-Phenotype (%): 10%
  Population Mitochondria Different-Phenotype (%): 19%
  Population Mitotic Cells (%): 22%
  Population Normal (%): 95%
  Population Pyknosed Nuclei (%): 12%
  Population Tubulin-Different-Phenotype (%): 9%
  Total Cell Count: 257
U2OS; [12]
  Population Apoptotic (%): 95%
  Population Fragmented Nuclei (%): 19%
  Population Healthy Nuclei (%): 35%
  Population Hoechst High Intensity Objects (%): 5%
  Population Membrane Permeable-Phenotype (%): 22%
  Population Mitochondria Different-Phenotype (%): 33%
  Population Mitotic Cells (%): 4%
  Population Normal (%): 94%
  Population Pyknosed Nuclei (%): 45%
  Population Tubulin-Different-Phenotype (%): 33%
  Total Cell Count: 54
Fibroblast; 0 h, replicate number 1, timepoint 0 hours
  Growth Rate: 0
Fibroblast; 6 h, replicate number 1, timepoint 6 hours
  Growth Rate: 1
Fibroblast; 6 h, replicate number 2, timepoint 6 hours
  Growth Rate: 0
Fibroblast; 12 h, replicate number 1, timepoint 12 hours
  Growth Rate: 1
Fibroblast; 12 h, replicate number 2, timepoint 12 hours
  Growth Rate: 0
Fibroblast; 18 h, replicate number 1, timepoint 18 hours
  Growth Rate: 1
Fibroblast; 18 h, replicate number 2, timepoint 18 hours
  Growth Rate: 0
Fibroblast; 24 h, replicate number 1, timepoint 24 hours
  Growth Rate: 1
Fibroblast; 24 h, replicate number 2, timepoint 24 hours
  Growth Rate: 0
